Compound activity: PubChem BioAssay, The Scripps Research Institute Molecular Screening Center
GSTO1 counter: blocks human GSTO1 in RBBP9 counter-screen | P78417 | recombinant GSTO1, activity-based probe fluorescence polarization | inhibition, % at 5.96 µM | 300,000 tested, 1.1% active | AID 1974;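 active = inhibition above the campaign mean inhibition plus 3 SD, cut at about 35% in these data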;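 also: 0% = GSTO1-1 with DMSO and 100% = wells lacking GSTO1-1 enzyme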
Target sequence (P78417 whole entry, looked up): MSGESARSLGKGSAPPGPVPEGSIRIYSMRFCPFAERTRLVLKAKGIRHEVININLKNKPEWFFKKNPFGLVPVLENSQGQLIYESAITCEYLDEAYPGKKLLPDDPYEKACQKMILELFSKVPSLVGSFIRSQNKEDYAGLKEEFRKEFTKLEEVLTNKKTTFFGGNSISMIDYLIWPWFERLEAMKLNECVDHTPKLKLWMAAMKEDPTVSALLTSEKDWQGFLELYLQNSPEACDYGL
Fh CTSL1 inh: blocks F. hepatica cathepsin L1 in PFM18AAP counter-screen. recombinant F. hepatica cathepsin L1, Z-Leu-Arg-MCA fluorescence. inhibition, % at 5.96 µM. 300,000 tested, 0.49% active. AID 1906;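 active = inhibition above the mean of all tested compounds plus 3 SD, set per screening campaign, cut at about 17% in these data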;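 also: 0% = plate median of test compound wells and 100% = 1 µM Z-Phe-Ala-diazomethylketone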
TDP2 inh: TDP2 (human) inhibition, absorbance primary screen | O95551 | recombinant TDP2, T5PNP hydrolysis, p-nitrophenol absorbance 415 nm | AID 720702 | 370,000 tested, 0.34% active | inhibition, % at 12.8 µM;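 active = inhibition above the mean of all tested compounds plus 3 SD, set per campaign, cut at about 25% in these data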;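 also: 0% = DMSO with enzyme and 100% = buffer with substrate but no TDP2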
Target sequence (O95551 whole entry, looked up): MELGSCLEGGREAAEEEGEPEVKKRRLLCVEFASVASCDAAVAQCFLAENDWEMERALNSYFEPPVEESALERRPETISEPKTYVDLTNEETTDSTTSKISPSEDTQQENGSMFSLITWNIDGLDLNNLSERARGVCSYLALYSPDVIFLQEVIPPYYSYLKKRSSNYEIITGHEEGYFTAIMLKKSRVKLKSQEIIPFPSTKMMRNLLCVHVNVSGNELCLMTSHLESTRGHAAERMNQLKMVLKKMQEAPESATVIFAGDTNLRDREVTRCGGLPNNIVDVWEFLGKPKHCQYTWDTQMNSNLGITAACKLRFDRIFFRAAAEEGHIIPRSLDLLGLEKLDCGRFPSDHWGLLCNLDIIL
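Assay system: Recombinant human TDP2 | Quantity: 120 nM TDP2 per well | Incubation: 2 h at 37 °C | Signal: Epi absorbance | Evaluation: Percent inhibition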
PAD4 inh: blocks human protein arginine deiminase 4; Q9UM07; recombinant PAD4, RCA probe fluorescence polarization; inhibition, % at 6.36 µM; 330,000 tested, 0.41% active; AID 485272;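 active = percent inhibition above a cutoff equal to the mean of all tested compounds plus 3 SD, cut at about 15% in these data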;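 also: 0% = PAD4 with RCA probe and DMSO and 100% = probe without PAD4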
TDP2 inh conf: confirmation of human TDP2 inhibitors; shares compounds with TDP2 inh; recombinant human TDP2, absorbance read-out; inhibition, % at 12.8 µM; 1,100 tested, 22% active; in the data active = inhibition above about 25%;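 also: 0% = vehicle with enzyme and 100% = no enzyme buffer only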
The depositor's hits bear a star; . = no result shown. Hits are enriched below; roughly 1.4% of the tested compounds scored in any of these assays.

SMILES | GSTO1 counter | Fh CTSL1 inh | TDP2 inh | PAD4 inh | TDP2 inh conf
CC1(C)c2cc(O)ccc2OC1N1CCOCC1 (stereo unspecified) | 4 | -3 | 25* | -4 | 12
CCn1cc(C(=O)Nc2ncccc2O)c(=O)c2cc(F)c(N3CCN(C(=O)c4ccco4)CC3)cc21 | -27 | 7 | 28* | 0 | -2
CCCCCCCCN1C(=O)[C@@H](CC(=O)NCc2ccccc2)C[C@@]2(C(=O)OC)C1=C[C@H](COCc1ccccc1)O[C@@H]2C | . | . | -6 | . | .
C[C@@H]1NS(=O)(=O)c2cccc(Cl)c2O[C@@H]1c1ccccc1 | . | . | 4 | . | .
O=C(Nc1ccc(S(=O)(=O)N2CCCCC2)cc1)C1CC(=O)N(c2ccc(Cl)cc2)C1 (stereo unspecified) | -8 | -1 | 25* | -2 | -6
CN(C)[C@@H]1CCN(c2cccc3c2S(=O)(=O)N2CC[C@H](C2)O3)C1 | . | . | 2 | . | .
COC(=O)c1cc(NC(=O)NC2CCCCN(Cc3cccc(Cl)c3)C2=O)cc(C(=O)OC)c1 (stereo unspecified) | . | . | -8 | . | .
CC(=O)C1=CCC(c2cccc(Cl)c2)N(S(=O)(=O)c2ccc(C)cc2)C1 (stereo unspecified) | . | . | -6 | . | .
Cc1ccc(OCCN2CCCC2)cc1 | -2 | 1 | 25* | 0 | 11
COC(=O)[C@]12C[C@H](CC(=O)NCCCCc3ccccc3)C(=O)N(Cc3cccc4ccccc34)C1=C[C@H](COCc1ccccc1)O[C@@H]2C | . | . | 5 | . | .
CCSc1nnc(-c2ccco2)n1C | . | . | 8 | . | .
COc1ccc2c(c1)CCc1sc(NC(=O)c3ccco3)nc1-2 | 2 | -2 | . | -4 | .
Cc1ccc(NC2=C/C(=N/S(=O)(=O)c3cccs3)c3ccccc3C2=O)cc1 | 65* | 60* | 36* | 11 | 41*
O=C(O)c1ccccc1-c1c2cc(I)c(=O)c(I)c-2oc2c(I)c(O)c(I)cc12 | -196 | 7 | 28* | -123 | 40*
CCCC1CCC2(CCCN2CCOC(=O)Nc2ccc(F)cc2)CC1 (stereo unspecified) | . | . | -7 | . | .
CCCC/C=C1/[C@H](c2ccc(Cl)cc2)N(Cc2ccc3c(c2)OCO3)C2=N[C@H](c3ccccc3)CC(=O)N21 | . | . | -6 | . | .
CC(/C=C\C=C\c1ccccc1)=N\NC(=O)c1cncc(Br)c1 | -4 | 7 | 3 | 1 | .
CCOc1ccc(S(=O)(=O)Nc2cc(SCC(=O)O)c(O)c3ccccc23)cc1 | . | . | 66* | . | 55*
O=C(NC(=S)Nc1ccccc1Cl)c1cncc(Br)c1 | 4 | 1 | 27* | -3 | -4
O=C1NC(=O)/C(=C/c2ccccc2OCc2ccccc2)S1 | -9 | 0 | 25* | -6 | 12
COCC(=O)N/N=C/c1c(C)[nH]n(-c2ccccc2)c1=O | 27 | 2 | 32* | -10 | 2
Cc1cc(Cl)c(OCCOCCN2CCN(C)CC2)c(Br)c1 | 6 | 5 | 34* | 1 | 9
CC(C)Oc1ccc(S(=O)(=O)N2CCCCCC2)c2ccccc12 | . | . | 3 | . | .
CN(C)C(=O)c1cccc(-c2cnc3c(NC=O)cc(-c4ccccc4N(C)C)cn23)c1 | . | . | 29* | . | 17
Cc1ccc(NC(=O)CNC(=O)c2ccc3c(c2)OCO3)nc1 | 14 | -1 | 9 | -1 | .
SMILES | GSTO1 counter | Fh CTSL1 inh | TDP2 inh | PAD4 inh | TDP2 inh conf
Cc1ccc(-c2cc(-c3nnc4sc(COc5ccccc5)nn34)[nH]n2)cc1 | . | . | 3 | . | .
O=C(Nc1ccc(F)cc1)OCc1cn(Cc2cccc(F)c2F)nn1 | . | . | 9 | . | .
Cc1nn(-c2ccccc2)c(N2CCCC2)c1/C=N/O | 5 | 1 | . | 2 | .
O=C(N/N=C\c1cc(Br)c(Br)o1)c1cncc(Br)c1 | -5 | 4 | -2 | -3 | .
COc1cc(NCCCC(C)N)c2ncccc2c1 (stereo unspecified) | . | . | 64* | . | 27*
COC(=O)c1noc(C)c1-c1ccnn1C(=O)c1ccc(C)cc1 | 1 | 5 | 25* | -4 | -3
Cc1ccc(CN2CCCCC(NC(=O)Nc3ccccc3)C2=O)cc1 (stereo unspecified) | . | . | 3 | . | .
CCOC(=O)C1CCCCN1C(=O)[C@@H]1CC=C[C@@H]2CCN(c3ccccc3)C(=O)[C@@H]21 (stereo partly specified) | . | . | -6 | . | .
O=C(OCc1ccccc1)N1CCC2CC1c1ccc(N3CCN(Cc4ccccc4)CC3)cc12 (stereo unspecified) | . | . | -12 | . | .
CN(C)c1ccc(C(=O)NC2CCCCN(Cc3ccc(Cl)cc3)C2=O)cc1 (stereo unspecified) | . | . | 9 | . | .
CCCCOC(=O)/C=C\C(=O)NC(N)=O | 7 | -2 | 26* | -2 | 2
COCc1cccc(-c2csc(C(C)(O)c3cccc(OC)c3)n2)c1 (stereo unspecified) | . | . | -4 | . | .
O=C(NC1CCCC1)C(c1ccc(N2CCOCC2)cc1)N(Cc1ccccc1)C(=O)c1ccco1 (stereo unspecified) | -1 | -6 | 32* | 0 | -7
Cc1nc2ccccc2n1CCC(=O)O | 4 | 2 | -2 | -3 | .
O=C(NCc1cccs1)C1CCCN(S(=O)(=O)c2ccccc2)C1 (stereo unspecified) | . | . | 0 | . | .
CCn1cc(C(=O)NC(C)C)c(=O)c2cc(F)c(N3CCN(C(=O)c4ccco4)CC3)cc21 | 3 | 6 | 11 | -2 | .
Cc1ccc(S(=O)(=O)N(C)CC(=O)Nc2cccc(C)n2)cc1 | 0 | -2 | 80* | -1 | 7
Cc1nn(CCC#N)c(N)c1C1(O)C(=O)Nc2c(Cl)cc(Cl)cc21 (stereo unspecified) | 31 | -8 | 26* | -2 | 4
O=C(NCc1cccnc1)c1ccc2c(c1)N(Cc1ccccc1)CCS2 | 4 | 6 | 25* | -2 | -3
CCOc1ccc(Br)cc1S(=O)(=O)Nc1ccc(Cl)c(S(=O)(=O)N(C)C)c1 | 3 | 6 | 9 | -2 | .
O=C(N/N=C/c1cc(Cl)ccc1O)c1cccnc1 | -1 | 2 | 60* | -1 | -13
Cc1ccc2c(c1)C(CS(=O)(=O)NCc1ccccc1)NC2 (stereo unspecified) | . | . | -8 | . | .
CCOc1ccc(-c2[nH]nc3c2C(c2ccc4c(c2)OCO4)C(C#N)=C(N)O3)cc1OC (stereo unspecified) | 24 | -1 | 27* | -1 | 5
CN(CCOc1ccccc1)CC(=O)Nc1cccc(Br)c1 | 9 | -2 | 32* | 2 | 11
CCOC(=O)c1cnc(SC)nc1N1CCCC1 | 15 | -5 | 29* | -2 | -6
SMILES | GSTO1 counter | Fh CTSL1 inh | TDP2 inh | PAD4 inh | TDP2 inh conf
COc1ccc(CNC(=O)CCCNC(=O)c2ccc(Cl)cc2)cc1OC | -1 | -2 | 33* | 3 | 0
COc1ccccc1N1CCN(S(=O)(=O)c2cccs2)CC1 | 1 | -4 | -6 | -3 | .
C/C(=N\NC(=O)c1ccccc1[N+](=O)[O-])c1ccc(Br)s1 | -1 | -1 | -4 | 2 | .
CN1CCC(C)(C(=O)Nc2cccc(Oc3ccccc3)c2)C1 (stereo unspecified) | . | . | 81* | . | 3
NC(=O)c1sc2nc3c(c(-c4ccco4)c2c1N)CCC3 | 10 | 0 | 26* | 1 | 1
S=C(N/N=C/c1ccc2c(c1)OCO2)NC1CC2CCC1C2 (stereo unspecified) | -15 | 0 | 26* | -1 | 7
O=C(CSc1nnc(-c2ccccc2F)n1Cc1ccco1)Nc1ccccc1-c1ccccc1 | . | . | -2 | . | .
C=CCN(CC#Cc1cccnc1)Cc1ccc(OC)cc1OC | . | . | 10 | . | .
